The labels stand for the following.
B1: tRNA (parent)
chain: CUCUCGGUAGCCAAGUUGGUUUAAGGCGCAAGACUUUAAUUUAUCACUACGAAAUCUUGAGAUCGGGCGUUCGACUCGCCCCCGGGAGAUUUUUUCCUCGAGCAA

This sample holds only a part of the variants without activity.

This data set covers variants of B1. The data set is described as follows: nonsense suppression (GFP-seq) (ratio to wild type); higher = more function; SUP4oc tRNA, yeast GFP reporter sort-seq. In outline: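 Nonsense suppression (GFPSEQ) is the median GFP/RFP ratio of each sorting bin, weighted by the variant's estimated share of cells in that bin and expressed relative to the unmutated parent tRNA. Yeast strains carried genome-integrated variants of an ochre-suppressor tRNA from a library with ~3% random mutations, plus a galactose-driven GFP ochre reporter and RFP, and were grown in raffinose/galactose medium containing 80 mg/L adenine. Cells were sorted into GFP/RFP bins, each bin was Illumina-sequenced (phred ≥30), and variants were kept only with ≥100 reads and ≥30 cells.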
CUCUCGGUAGCCAAGUCGAUUUAAGGGGCAAGACUUUAAUUUAUCACUACGAAAUCUUGAGAUCGGGCGUUCGACUCGCCCCCGGGAGAUUUUUUCCUCGAGCAA [U17C G19A C27G]: the nonsense suppression was at most 0.026.
Under CUCUCGGUAGCCAAGUCGGUUUAAGGCGCAAGACUUUAAUUUAUCACUACGAAAUCUUGAGAUCGGGCGUUCAACUCGCCCCCGGGAGAUUUUUUCCUCGAGCAA [U17C G73A] stands 0.899.
On to CUCUCGGUAGCCAAGUCGGUUUAAGGCGCGAGACUUUAAUUUAUCACUACGAAAUCUUGAGAUCGGGCGUUCGACUCGCCCCCGGGAGAUUUUUUCCUCGAGCAA [U17C A30G], for which the nonsense suppression worked out at 0.326.
In the case of CUCUCGGUAGCCAAGUCGGUUUAAGGCGCUAGACUUUAAUUUAUCACUACGAAAUCUUGAGAUCGGGCGUUCGACUCGCCCCCGGGAGAUUUUUUCCUCGAGCAA [U17C A30U], the nonsense suppression came out at 0.16.
Under CUCUCGGUAGCCAAGUCGGUUUAAGGCGCAAGGCUUUAAUUUAUCACUACGAAAUCUUGAGAUCGGGCGUUCGACUCGCCCCCGGGAGAUUUUUUCCUCGAGCAA [U17C A33G] stands 0.0608; under CUCUCGGUAGCCAAGUCGGUUUAAGGCGCAAGACUUUAAUUUAUCACUACGAAAUCUUGAGAUCGGGCGUUGGACUCGCCCCCGGGAGAUUUUUUCCUCGAGCAA [U17C C72G], at most 0.026; under CUCUCGGUAGCCAAGUCGGUUUAAGGCACAAGACUUUAAUUUAUCACUACGAAAUCUUGAGAUCGGGCGUUCGACUCGCCCCCGGGAGAUUUUUUCCUCGAGCAA [U17C G28A], 1.09.
Under CUCUCGGUAGCCAAGUCGGUUUAAGGCGCAAGACUUUAAUUUAUCACUACGAAAUCUUGAGAUCGGGAGUUCGACUCGCCCUCGGGAGAUUUUUUCCUCGAGCAA [U17C C68A C82U] stands at most 0.026; under CUCUCGGUAGCCAAGUCGGUUUAAGGCGCAAGACUUUAAUUUAUCACUACGAAAUCUUGAGAUCGGGCGUUCGACUCGCCCCCGGGGGAUUUUUUCCUCGAGCAA [U17C A87G], 0.226.
In the case of CUCUCGGUAGCCAAGUCGGUUUAAGGCCCAAGACUUUAAUUUAUCACUACGAAUUCUUGAGAUCGGGCGUUCGACUCGCCCCCGGGAGAUUUUUUCCUCGAGCAA [U17C G28C A54U], the nonsense suppression is 0.219.
Under CUCUCGGUAGCCAAGUCGGUUUAAGGCUCCAGACUUUAAUUUAUCACUACGAAAUCUUGAGAUCGGGCGUUCGACUCGCCCCCGGGAGAUUUUUUCCUCGAGCAA [U17C G28U A30C] stands at most 0.026; under CUCUCGGUAGCCAAGUCGGUUUAAGGCGCAAGACUUUAAUUUAUCACUACGAAAUCUUGAGAUCGGGCGUUCGAAUCGCCCCCGGGAAAUUUUUUCCUCGAGCAA [U17C C75A G88A], at most 0.026.
Under CUCUCGGUAGCCAAGUCGGUUUAAGGCGAAAGACUUUAAUUUAUCACUACGAAAUCUUGAGAUCAGGCGUUUGACUUGCCCCCGGGAGAUUUUUUCCUCGAGCAA [U17C C29A G65A C72U C77U] stands at most 0.026.
Turning to CUCUCGGUAGCCAAGUCGGUUUAAGGCGGAAGACUUUAAUUUAUCACUACGAAAUCUUGAGAUCGGGCGUUCGACUCGCCCCCGGGAGAUUUUUUCCUCGAGCAA [U17C C29G], the nonsense suppression was at most 0.026.
As for CUCUCGGUAGCCAAGUCGGUUUAAGGCGCAAGACUUUAAUUUAUCACUACGAAUUCUUGAGAUCGGGCGUUCGACUCGCCCCCGGGAGAUUUUUUCCUCGAGCAA [U17C A54U], the nonsense suppression amounted to 0.788.
With CUCUCGGUAGCCAAGUCGGUUUAAGGCGCAAGACUUUAAUUUAUCACUACGAAAUCUUGGGAUCGGGCGUUCGACUCGCCCCCGGGAGAUUUUUUCCUCGAGCAA [U17C A60G], the nonsense suppression came to 0.411.
For CUCUCGGUAGCCAAGUCGGUUUAAGGCGCAAGACUUUAAUUUAUCACUACGAAAUCUUGCGAUCGGGCGUUCGACUCGCCCCCGGGAGAUUUUUUCCUCGAGCAA [U17C A60C], the nonsense suppression came out at 0.196.
Under CUCUCGGUAGCCAAGUCGGUUUAAGGCGCAAGACUUUAAUUUAUCACUACGAAAUCUUGAGCUCGGGCGUUCGACUCGCCCCCGGGAGAUUUUUUCCUCGAGCAA [U17C A62C] stands 0.734.
Under CUCUCGGUAGCCAAGUCGGUUUAAGGCGCAAGACUUUAAUUUAUCACUACGAAAUCUUGAAAUCGGGCGUUCGACUCGCCCCCGGGAGAUUUUUUCCUCGAGCAA [U17C G61A] stands 0.235; under CUCUCGGUAGCCAAGUCGGUUUAAGGCGCAAGACUUUAAUUUAUCACUACGAAAUCUUGACAUCGGGCGUUCGACUCGCCCCCGGGAGAUUUUUUCCUCGAGCAA [U17C G61C], 0.769; under CUCUCGGUAGCCAAGUCGGUUUAAGGCGCAAGACUUUAAUUUAUCACUACGAAAUCUUGAGAUCGGGCGUUCGACUCGCCCCUGGGAGAUUUUUUCCUCGAGCAA [U17C C83U], 0.191.
For the variant CUCUCGGUAGCCAAGUCGGUUUAAGGCGCAAGACUUUAAUUUAUCACUACGAAAUCUUGAGGUCGGGCGCUCGACUCGCCCCCGGGAGAUUUUUUCCUCGAGCAA [U17C A62G U70C], the nonsense suppression is at most 0.026.
Take CUCUCGGUAGCCAAGUCGGUUUAAGGCGCAAGACUUUAAUUUAUCACUACGAAAUCUUGAGAUCGGGCGUUCGACUCGCCCCCAGGAGAUUUUUUCCUCGAGCAA [U17C G84A]: the nonsense suppression turned out to be 0.048.
Under CUCUCGGUAGCCAAGUCGGUUUAAGGCACAAGACUUUAAUUUAUCACUACGAAAUCUUGACAUCGGGCGUUCGACUCGCCCCCGGGAGAUUUUUUCCUCGAGCAA [U17C G28A G61C] stands 0.716; under CUCUCGGUAGCCAAGUCGGUUUAAGGCCCAAGACUUUAAUUUAUCACUACGAAAUCUUGAGAUCGGGCGUUCGAGUCGCCCCCGGGAGAUUUUUUCCUCGAGCAA [U17C G28C C75G], 1.02; under CUCUCGGUAGCCAAGUCGGUUUAAGGCGCGGGACUUUAAUUUAUCACUACGAAAUCUUGAGAUCGGGCGUUCGACUCGCCCCCGGGAGAUUUUUUCCUCGAGCAA [U17C A30G A31G], 0.0827.
Turning to CUCUCGGUAGCCAAGUCGGUUUAGGGCGCAAGACUUUAAUUUAUCACUACGAAAUCUUGAGAUCGGGCGUUCGACUCGCCCCCGGGAGAUUUUUUCCUCGAGCAA [U17C A24G], the nonsense suppression amounted to 0.0323.

These data come from the RNAGym collection of RNA variant scans (doi:10.1101/gad.245936.114).
